This is a sample that favours compounds with a hit; in the whole collection about 3.3% have one here.
Statin myotox sup: protects C2C12 myotubes from simvastatin toxicity; rescue of ATP level, % at 7.49 µM; AID 602340; ATP luminescence, 48 h; scaled: DMSO 0, geranylgeraniol control 100; 0.78% of 330,000 active;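 active means mean ATP rescue above about 67%, or every replicate alone reaching that limit, limit read from the data, passing the limit was not always enough; inconclusive means no clear call, values can overlap the other calls; inactive means mean under the limit and some replicate under it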;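 further: myotubes were challenged with 10 µM simvastatin during compound exposure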
PglD DTNB: blocks C. jejuni PglD acetyltransferase activity; inhibition, % at 12.5 µM; purified PglD enzyme, DTNB colorimetric CoA detection; 0.098% of 360,000 active; in the data active means inhibition above about 16%, passing the limit was not always enough; inconclusive means no clear call, values can overlap the other calls
FGF22 binding: binders of recombinant human FGF22 by thermal shift; Q9HCT0; activity (Tm shift, normalised), % at 9.99 µM; 1.5% of 340,000 active; SYPRO orange fluorescence; percent of sucrose octasulfate shift, DMSO zero;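 active means mean Tm shift, scaled 0 neutral to 100 positive control, at about 1.3% or above, every replicate too, limit read from the data; inconclusive means no clear call, values can overlap the other calls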
Target sequence (Q9HCT0 whole entry, looked up): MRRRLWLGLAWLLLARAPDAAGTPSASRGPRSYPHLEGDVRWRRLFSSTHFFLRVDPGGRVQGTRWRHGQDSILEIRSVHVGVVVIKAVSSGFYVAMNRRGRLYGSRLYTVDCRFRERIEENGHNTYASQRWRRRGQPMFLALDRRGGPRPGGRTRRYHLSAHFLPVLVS
DENV2 CPE: inhibitors of DENV2 cytopathic effect. DENV2-infected cells, cytopathic effect rescue, plate reader. CPE inhibition, % at 9.99 µM. 1.7% of 350,000 active; in the data active means CPE inhibition above about 20%, passing the limit was not always enough; inconclusive means no clear call, values can overlap the other calls; tested in BHK-21 cells;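 further: 0% = median of neutral control wells and 100% = median of positive control wells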
E-selectin induc: induces E-selectin expression in human endothelial cells; activation, % at 7.58 µM; HUVEC E-selectin immunofluorescence imaging; normalized: neutral wells 0, TNF-alpha wells 100; 0.37% of 260,000 active;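 active means mean E-selectin-positive cell signal at least 10% of the positive control, reached in at least 60% of replicates, without over 20% cell loss; inconclusive means no rule given, readout overlaps actives, possibly toxicity-flagged; inactive means the rest, including those meeting only one limit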
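System: HUVEC / Compound: single concentration / Signal: immunofluorescence imaging / Read-out: percent E-selectin-positive cells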
Xi reactivation: X-chromosome reactivation activator; AID 743238; activation, % at 7.58 µM; 0.055% of 360,000 active; XiGFP mouse fibroblasts, % GFP-positive cells imaging, 3 d; cells co-treated with 5-aza-dC sensitizer; scaled so ellipticine positive control = 100%;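 active means mean normalized replicate activation at least 10% and every replicate at or above 10%; inconclusive means only one of the two criteria met; inactive means mean below 10% and not all replicates reach 10%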;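 further: 0% = median of on-plate neutral control wells and 100% = ellipticine 6 µM median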
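System: SV40-immortalized XiGFP fibroblast cells, line 68-5-11 / Incubation: 3-day compound exposure, then 15 min fixation at room temperature / Compound: single concentration per compound, delivered by pin transfer / Buffer or medium: DMEM plus 5-aza-dC sensitizer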
* marks the source's active call; other numbers are inactive results; ? = inconclusive; · = not tested or not shown.

SMILES	Statin myotox sup	PglD DTNB	FGF22 binding	DENV2 CPE	E-selectin induc	Xi reactivation
CN1c2ccc(-c3cccc(F)c3)cc2[C@H]2[C@H](CCN2C(=O)Cc2cccnc2)[C@H]1CO	9	1	·	113*	0	0
COc1cc(C(=O)NCCNc2nc3c(C)cccc3cc2C#N)cc(OC)c1OC	2	4	0	?	0	0
COc1ccc2c(c1)CC/C2=N\OC(=O)c1ccccc1C	·	·	0	·	-1	0
O=C(c1ccccc1F)N1CC[C@@H]2[C@H](CO)Nc3ccc(C#Cc4ccccc4F)cc3[C@@H]21	-21	-3	0	62*	0	0
CCCCc1c(-c2ccccc2OC)ncn1CCc1ccccc1OC	·	·	0	-6	0	0
CCC(=O)N1[C@@H]2c3ccc(-c4cncnc4)c(=O)n3C[C@H]1[C@H](CO)[C@H]2C(=O)N1CCc2ccccc2C1	-5	·	·	·	0	0
CCCCN1C[C@H](Cc2ccccc2)[C@@H](CC(=O)NCc2ccc(OC)cc2)C1=O	3	-1	0	48*	·	0
O=C(C[C@@H]1CC[C@@H]2[C@H](COC[C@@H](O)CN2Cc2ccccc2)O1)NCc1ccccc1Cl	21	-1	0	33*	0	0
CNC[C@@H]1Oc2ccccc2CC(=O)N(C)C[C@@H]1C	·	·	·	·	·	0
C[C@H](CO)N1C[C@H](C)[C@H](CN(C)C(=O)[C@H]2CCCN2C)OCc2ccccc2-c2ccccc2C1=O	-1	-1	0	8	0	0
O=C(CCCn1c(=S)[nH]c2cc3c(cc2c1=O)OCO3)NCCc1ccc(Cl)cc1	11	-3	43*	4	0	0
O=C(Nc1ccc(Oc2ccc(Cl)cc2)c(Cl)c1)c1cc(I)cc(I)c1O	-13	-4	0	43*	0	0
O=C(C[C@H]1CC[C@@H]2[C@H](COC[C@H](O)CN2S(=O)(=O)c2cccc(Cl)c2)O1)N1CCOCC1	-6	-2	0	21*	0	0
CCCNC(=O)Nc1ccc2c(c1)OC[C@@H](C)N(C(=O)c1ccccc1F)C[C@@H](C)[C@@H](OC)CN(C)C2=O	-1	0	0	-8	0	0
CO[C@H]1CN(C)C(=O)c2cc(NC(=O)NC3CCCCC3)ccc2OC[C@H](C)N(C)C[C@@H]1C	-16	0	·	-6	0	0
C[C@H](CO)N1C[C@H](C)[C@@H](CN(C)C)OCCCC[C@H](C)Oc2ccc(NS(=O)(=O)c3ccccc3)cc2C1=O	-5	·	·	·	0	0
CN1C(=O)[C@@](O)(c2cn(C)c3ccccc23)c2ccccc21	·	·	0	-7	1	0
CCOc1ccc(-c2c(C#N)c(N)nc3c2c(=O)n(C)c(=O)n3C)cc1OC	84*	-2	·	·	·	·
CCCN1C[C@H](C)[C@@H](OC)CN(C)C(=O)c2ccc(NC(=O)CC)cc2OC[C@H]1C	-1	·	·	·	0	1
COc1ccccc1/C=N/NC(=O)c1ccc(CN2C(=O)c3cccc4cccc2c34)cc1	9	3	0	0	0	0
O=C1/C(=C\c2c(NCCOCCO)nc3ccccn3c2=O)SC(=S)N1Cc1ccco1	5	-7	0	-4	73*	1
O=C(Nc1ccccc1F)N1C[C@@H]2[C@H](c3ccccc31)[C@H](CO)N2C(=O)c1ccc(F)cc1	7	-5	0	35*	0	0
Fc1ccccc1COc1ccc(-c2nnn(Cc3ccccc3F)n2)cc1	120*	-2	0	3	0	0
COc1ccc(CC(=O)NC(C)c2nnc(SCC(=O)Nc3cc(C)ccc3OC)n2C)cc1 (configuration not stated)	·	·	1.6*	-3	·	0
CNC[C@H]1Oc2ccc(NC(=O)NC(C)C)cc2CC(=O)N(C)C[C@@H]1C	·	·	·	·	·	0
SMILES	Statin myotox sup	PglD DTNB	FGF22 binding	DENV2 CPE	E-selectin induc	Xi reactivation
O=S(=O)(Nc1ccccc1)c1ccc(F)cc1	·	-3	·	·	·	·
Cc1cc(C(F)(F)F)c2sc(N)nc2n1	85*	-3	·	·	·	·
CN1CCN(C(=O)c2ccc(-n3cccn3)nc2)CC1	·	·	43*	-8	0	0
Cc1ccc(C(=O)O/N=C/c2c(C(F)(F)F)nn(C)c2Sc2ccc(Cl)cc2)cc1	116*	-3	·	·	·	·
CCOC(=O)/C(C#N)=C1/C=C(C)c2ccccc2N1	·	·	43*	3	·	0
CC(=O)N1[C@H](CO)[C@H](c2ccccc2)[C@@H]1CN(C(=O)c1ccc(F)cc1)C(C)C	1	-2	-1	4	0	0
CCn1c(=O)c(C(=O)NNS(=O)(=O)c2ccc(C)cc2)c(O)c2ccccc21	·	7	·	·	·	0
O=C(COc1cccc2cccnc12)N1CCc2ccccc21	·	·	43*	-4	·	0
CCOC(=O)N1C=CC=C[C@@H]2[C@@H](N3C(=O)c4ccccc4C3=O)C(=O)N21	·	·	0	63*	-1	0
C[C@@H]1CN([C@@H](C)CO)C(=O)c2cc(NS(=O)(=O)c3ccc(Cl)cc3)ccc2O[C@@H]1CN(C)Cc1ccc(-c2ccccc2)cc1	·	2	0	-2	0	1
CC(C)NC(=O)Nc1cccc2c1O[C@H](CN(C)Cc1ccc(C(=O)Nc3ccccc3N)cc1)[C@H](C)CN([C@@H](C)CO)C2=O	·	·	0	21*	-2	0
C[C@@H]1CN([C@H](C)CO)C(=O)Cc2cc(NC(=O)Cn3cnnn3)ccc2O[C@H]1CN(C)Cc1ccc2c(c1)OCO2	31	1	0	9	·	-1
Cc1noc(C)c1S(=O)(=O)Nc1ccc2c(c1)C(=O)N([C@@H](C)CO)C[C@@H](C)[C@H](CN(C)C(=O)Nc1ccccc1)OCCCC[C@@H](C)O2	·	11	0	97*	1	0
COCCNC(=O)C[C@H]1CC[C@@H]2[C@H](COc3ccc(NC(=O)c4cnccn4)cc3C(=O)N2C)O1	-19	1	0	5	0	0
O=C(NCc1cn2ccsc2n1)c1cccc(C(F)(F)F)c1	-1	-3	·	·	·	·

Source: PubChem BioAssay
